Measured values: publication PMC3673543 (Biochemistry, 2012)

B1: HIV-1 TAR RNA (structured_RNA)
RNA: GGCAGAUCUGAGCCUGGGAGCUCUCUGCC

How the values were obtained:
HIV TAR RNA [1] = experiment: UV thermal denaturation of HIV TAR RNA with ligand; type: binding, HIV-1; conditions: 100 mM KCl; for ΔTm (at rdr = 1): pH 6.8, TAR RNA 1 μM/strand; for Tm: ligand/HIV TAR RNA complex, rdr = 1, 10 mM SC, 0.5 mM EDTA, pH 6.8, TAR RNA 1 μM/strand
HIV TAR RNA [2] = experiment: Ethidium bromide displacement; type: binding, HIV-1; conditions: read-out: IC50 (ethidium bromide displacement); 100 mM KCl, 10 mM SC, 0.5 mM EDTA, pH 6.8; HIV TAR RNA 50 nM/strand
In short: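 Ethidium bromide at 1.25 μM is excited at 545 nm, and emission is scanned from 560 to 607 nm before and after adding TAR RNA. Under these conditions, less than 20% of the ethidium bromide is bound. Fluorescence displacement titration with test compound follows in the same buffer.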

HIV TAR RNA [3] = experiment: Ethidium bromide displacement titration with Scatchard analysis; type: binding, HIV-1; conditions: 100 mM KCl, 10 mM SC, 0.5 mM EDTA, pH 6.8; TAR RNA 200 nM/strand; EtBr 5 μM
In short: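 Fluorescent intercalator displacement: test compound titrated into ethidium bromide (5 μM) plus HIV TAR RNA (200 nM/strand) in 10 mM SC, 0.5 mM EDTA, pH 6.8 with 100 mM KCl. Salt series run at 50, 100 and 150 mM KCl. Excitation 545 nm, emission 560–607 nm. Scatchard plot slope gives the association constant K. For the salt series, log K was plotted against log [KCl] and fitted linearly.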

tetraloop TAR RNA Mutant = experiment: FID titration with Scatchard analysis on mutant TAR; type: binding, HIV-1; conditions: mutant tetraloop TAR 200 nM/strand; 100 mM KCl, pH 6.8; EtBr 5 μM
In short: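 Tetraloop TAR RNA–ethidium bromide complex in 100 mM KCl, 10 mM SC, 0.5 mM EDTA, pH 6.8, titrated with increasing test compound. The fall in fluorescence at 610 nm was followed. Normalized intensity was plotted against compound concentration, then transformed by Scatchard analysis to derive the binding constant.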

HIV = experiment: Protection from HIV-induced cytopathic effect; type: cell-based; conditions: for Maximum protection from HIV cytopathic effects: neutral red dye
In short: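 MT-2 cells, a line highly susceptible to HIV and fully lysed by it, were used in triplicate wells. Finter's neutral red, a vital dye, served as read-out of inhibition of HIV-induced cytopathic effect, with water as control. Maximum percent protection was recorded together with the compound concentration at which it was reached.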

HIVNL4-3 = experiment: Reverse transcriptase release into culture supernatant of MT-2 cells; type: cell-based, HIV
In short: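 MT-2 cells (500,000/well) were preincubated 1 h at 37 °C with test compound at a non-toxic concentration (≤5% cell death), then infected with H9-grown HIV NL4-3 (100,000 cpm RT activity per well, MOI <1). Virus control was infected cells plus water. Supernatants from days 2, 4 and 6 were PEG-precipitated and lysed. RT was measured as 3H-dTTP incorporation (poly rA-oligo dT, 1 h, 37 °C), as cpm/ml. Three separate experiments, each in triplicate.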

TAR = conditions: aminoglycosides targeted towards TAR binding; cited from earlier work
MT-2 cells = experiment: Toxicity against MT-2 cells; type: cell-based; conditions: concentration where no more than 5% cell death
[4] = biological target: T1, Tat49-57 peptide, fluorescein/TAMRA FRET probe (HIV-1, UniProt P04608 49-57, not fully specified); experiment: fluorescence intensity
T1 chain: RKKRRQRRR

Molecule	ΔTm (at rdr = 1) (HIV TAR RNA [1]) [°C]	Tm (HIV TAR RNA [1]) [°C]	IC50 (HIV TAR RNA [2]) [nM]	K (binding constant from Scatchard analysis of FID) (HIV TAR RNA [3]) [M⁻¹]	Ka (Scatchard analysis of FID titration) (tetraloop TAR RNA Mutant)	anti-HIV activity in the 96-well plate screening assay (HIV; HIV-induced cytopathic effect)	protection / suppression of RT release (HIVNL4-3; day 2 post inoculation, vs virus control)	protection / suppression of RT release (HIVNL4-3; day 4, vs virus control)	protection / suppression of RT release (HIVNL4-3; day 6, vs virus control)	ΔTm (at rdr = 1) (HIV TAR RNA [1]; listed as neomycin)	Maximum protection from HIV cytopathic effects (HIV; MT-2 cells) [%]	inhibitory effect (TAR)	5% Toxicity (CT5) (MT-2 cells) [µM]	concentration at which maximum protection was achieved (HIV; MT-2 cells, HIV cytopathic effect) [µM]	apparent K (half saturation) [4] [nM]
NC[C@@H]1O[C@H](O[C@H]2[C@@H](O)[C@H](O[C@@H]3[C@@H](O)[C@H](N)C[C@H](N)[C@H]3O[C@H]3O[C@H](CN)[C@@H](O)[C@H](O)[C@H]3N)O[C@@H]2Cn2cc(-c3cccc(-c4cn(C[C@H]5O[C@@H](O[C@@H]6[C@@H](O)[C@H](N)C[C@H](N)[C@H]6O[C@H]6O[C@H](CN)[C@@H](O)[C@H](O)[C@H]6N)[C@H](O)[C@@H]5O[C@H]5O[C@@H](CN)[C@@H](O)[C@H](O)[C@H]5N)nn4)c3)nn2)[C@H](N)[C@@H](O)[C@@H]1O [DPA65]	9.3	78.2	36	1.39e+08	~ 10^7 M^−1	inactive to weakly active	40-67%	68-73%	24-27%						
NC[C@@H]1O[C@H](O[C@H]2[C@@H](O)[C@H](O[C@@H]3[C@@H](O)[C@H](N)C[C@H](N)[C@H]3O[C@H]3O[C@H](CN)[C@@H](O)[C@H](O)[C@H]3N)O[C@@H]2CO)[C@H](N)[C@@H](O)[C@@H]1O [Neomycin, Neomycin B tri-sulfate, reference compound]	0.2	69.1	417							no thermal stabilization	9	less than 1 μM			
NC[C@@H]1O[C@H](O[C@H]2[C@@H](O)[C@H](O[C@@H]3[C@@H](O)[C@H](N)C[C@H](N)[C@H]3O[C@H]3O[C@H](CN)[C@@H](O)[C@H](O)[C@H]3N)O[C@@H]2Cn2cc(COCc3cn(C[C@H]4O[C@@H](O[C@@H]5[C@@H](O)[C@H](N)C[C@H](N)[C@H]5O[C@H]5O[C@H](CN)[C@@H](O)[C@H](O)[C@H]5N)[C@H](O)[C@@H]4O[C@H]4O[C@@H](CN)[C@@H](O)[C@H](O)[C@H]4N)nn3)nn2)[C@H](N)[C@@H](O)[C@@H]1O [DPA51]	10.2	79.1	56	1.17e+08											
NC[C@@H]1O[C@H](O[C@H]2[C@@H](O)[C@H](O[C@@H]3[C@@H](O)[C@H](N)C[C@H](N)[C@H]3O[C@H]3O[C@H](CN)[C@@H](O)[C@H](O)[C@H]3N)O[C@@H]2Cn2cc(CCCCc3cn(C[C@H]4O[C@@H](O[C@@H]5[C@@H](O)[C@H](N)C[C@H](N)[C@H]5O[C@H]5O[C@H](CN)[C@@H](O)[C@H](O)[C@H]5N)[C@H](O)[C@@H]4O[C@H]4O[C@@H](CN)[C@@H](O)[C@H](O)[C@H]4N)nn3)nn2)[C@H](N)[C@@H](O)[C@@H]1O [DPA54]	8.2	77.1	81	2.61e+07							31		69	17	
B1															86 ± 9
